Source: ChEMBL document CHEMBL5214907 (J Med Chem, 2021)

Target: Neuronal acetylcholine receptor; alpha9/alpha10 (Homo sapiens, UniProt Q9GZZ6+Q9UGM1)
Experiment: Inhibition of human alpha9alpha10 nAChR expressed in xenopus oocytes assessed as inhibition of Ach- induced response at -70 mV holding potential and measured for 1 to 5 days in presence of Ach stimulation by voltage-clamp based electrophysiological method
Type: cell-based, Oocyte
Outline: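 Two-electrode voltage clamp on Xenopus oocytes expressing human α9α10, recorded 1–5 d after injection. Held at −70 mV at room temperature in Ca²⁺-containing ND-96. A 1 s pulse of 100 µM ACh was given every 60 s and peptide was flowed on. IC50 with 95% CI from 3–5 separate oocytes.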

Chain of Neuronal acetylcholine receptor; alpha9/alpha10 (Q9UGM1 whole entry): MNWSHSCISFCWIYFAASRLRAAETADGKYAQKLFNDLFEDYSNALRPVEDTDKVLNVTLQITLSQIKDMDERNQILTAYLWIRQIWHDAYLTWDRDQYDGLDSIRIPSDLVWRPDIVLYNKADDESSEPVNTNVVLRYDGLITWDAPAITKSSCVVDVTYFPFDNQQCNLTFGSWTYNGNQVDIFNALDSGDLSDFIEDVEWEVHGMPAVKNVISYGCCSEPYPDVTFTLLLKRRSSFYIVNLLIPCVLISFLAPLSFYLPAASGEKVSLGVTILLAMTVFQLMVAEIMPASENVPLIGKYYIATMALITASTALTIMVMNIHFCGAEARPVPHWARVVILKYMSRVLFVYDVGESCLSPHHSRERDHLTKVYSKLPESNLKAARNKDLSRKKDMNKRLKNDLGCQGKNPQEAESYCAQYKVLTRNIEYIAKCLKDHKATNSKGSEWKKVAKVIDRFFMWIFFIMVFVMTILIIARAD
Chain of Neuronal acetylcholine receptor; alpha9/alpha10 (Q9GZZ6 whole entry): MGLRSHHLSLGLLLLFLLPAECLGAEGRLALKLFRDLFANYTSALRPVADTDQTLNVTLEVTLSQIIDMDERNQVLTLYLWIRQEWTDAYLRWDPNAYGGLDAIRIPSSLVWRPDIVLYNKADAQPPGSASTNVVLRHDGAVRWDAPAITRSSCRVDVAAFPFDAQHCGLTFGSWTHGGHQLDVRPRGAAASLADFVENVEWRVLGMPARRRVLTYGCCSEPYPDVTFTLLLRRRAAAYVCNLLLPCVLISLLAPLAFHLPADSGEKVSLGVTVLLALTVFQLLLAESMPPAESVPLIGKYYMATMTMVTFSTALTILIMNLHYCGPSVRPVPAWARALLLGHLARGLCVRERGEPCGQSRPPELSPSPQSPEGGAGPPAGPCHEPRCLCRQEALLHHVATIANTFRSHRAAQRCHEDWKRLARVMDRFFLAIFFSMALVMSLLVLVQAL

| SMILES | IC50 [nM] |
| --- | --- |
| C[C@@H](O)[C@@H]1NC(=O)[C@H]2NC(=O)[C@H](NC(=O)CN)CSSC[C@H](NC(=O)[C@H](CCCNC(=N)N)NC(=O)[C@@H]3CCCN3C(=O)[C@H](CC(=O)O)NC1=O)C(=O)N[C@@H](CCCNC(=N)N)C(=O)N[C@@H](Cc1ccc(O)c(I)c1)C(=O)N[C@@H](CCCN)C(=O)N[C@H](C(=O)N[C@H](CC(=O)N[C@H](CCCNC(=N)N)C(=O)O)Cc1ccc(O)cc1)CSSC2(C)C | 4 |
| C[C@@H](O)[C@@H]1NC(=O)[C@H]2NC(=O)[C@H](NC(=O)CN)CSSC[C@H](NC(=O)[C@H](CCCNC(=N)N)NC(=O)[C@@H]3CCCN3C(=O)[C@H](CC(=O)O)NC1=O)C(=O)N[C@@H](CCCNC(=N)N)C(=O)N[C@@H](Cc1ccc(O)c(I)c1)C(=O)N[C@@H](CCCN)C(=O)N[C@H](C(=O)N[C@H](CC(=O)N[C@@H](CCC(=O)O)C(=O)O)Cc1ccc(O)cc1)CSSC2(C)C | 0.4 |
| C[C@@H](O)[C@@H]1NC(=O)[C@H]2NC(=O)[C@H](NC(=O)CN)CSSC[C@H](NC(=O)[C@H](CCCNC(=N)N)NC(=O)[C@@H]3CCCN3C(=O)[C@H](CC(=O)O)NC1=O)C(=O)N[C@@H](CCCNC(N)=O)C(=O)N[C@@H](Cc1ccc(O)c(I)c1)C(=O)N[C@@H](CCC(N)=O)C(=O)N[C@H](C(=O)N[C@@H](Cc1ccc(O)cc1)C(=O)O)CSSC2(C)C | 1.3 |
| C[C@@H](O)[C@@H]1NC(=O)[C@H]2NC(=O)[C@H](NC(=O)CN)CSSC[C@H](NC(=O)[C@H](CCCNC(=N)N)NC(=O)[C@@H]3CCCN3C(=O)[C@H](CC(=O)O)NC1=O)C(=O)N[C@@H](CCCNC(=N)N)C(=O)N[C@@H](Cc1ccc(O)c(I)c1)C(=O)N[C@@H](CCCN)C(=O)N[C@H](C(=O)N[C@H](CC(=O)N[C@@H](CCCNC(N)=O)C(=O)O)Cc1ccc(O)cc1)CSSC2(C)C | 0.26 |
| C[C@@H](O)[C@@H]1NC(=O)[C@H]2NC(=O)[C@H](NC(=O)CN)CSSC[C@H](NC(=O)[C@H](CCCNC(=N)N)NC(=O)[C@@H]3CCCN3C(=O)[C@H](CC(=O)O)NC1=O)C(=O)N[C@@H](CCCNC(=N)N)C(=O)N[C@@H](Cc1ccc(O)c(I)c1)C(=O)N[C@@H](CCCN)C(=O)N[C@H](C(=O)N[C@H](CC(=O)N[C@@H](CCCCN)C(=O)O)Cc1ccc(O)cc1)CSSC2(C)C | 0.36 |
